The record followed here is PubChem BioAssay.

Experiment [1] in a line: inhibitors of TNFa-induced NFkB p65 translocation, primary screen, imaging, HUVEC, MLSMR starter and 10KST1 sets (AID 438;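 active = inhibition above 20% together with a positive visual image hit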;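 also: compound added about 3h40 before a 20 min TNFalpha stimulation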;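 as to inhibition: signal is the nuclear over cytoplasmic p65 intensity ratio per well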). Particulars: HUVEC TNFa-induced p65 nuclear translocation; cell count: measured here: nuclei count (cytotoxicity indicator), at 2.08 µM; inhibition: at 2 µM, stronger effect = higher value, 0% TNFa-plus-vehicle, 100% no-TNFa wells.
The nature of experiment [2]: endothelial E-selectin expression blockers – imaging, HUVEC, immunofluorescence, MLSMR starter and 10KST1 sets, primary screen (AID 487;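 active = visually confirmed hit in the image check and inhibition above 20%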;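 as to inhibition: signal is fraction of cell area covered by stained E-selectin grains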;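 as to nuclei count: 100% = median nuclei count of all wells on the same plate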). The note with it: HUVEC TNFalpha-induced E-selectin immunofluorescence imaging, at 2 µM; inhibition: stronger effect = higher value; nuclei count: measured here: cell number, toxicity.
Experiment [3] can be described thus: Primary imaging screen for DUSP6 inhibitors that restore phospho-Erk in transfected HeLa cells, chemical complementation (AID 609;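 active = compounds giving at least 50% inhibition in the cell-based MKP-3 phosphatase rescue imaging test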;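 as to inhibition: phospho-Erk level distribution per well compared with pooled transfected vehicle control wells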). The note with it: HeLa MKP-3 transfected, phospho-Erk imaging KS statistic, at 10 µM, cells stimulated with TPA for 15 min.
Experiment [4] concerns the target Dual specificity protein phosphatase 6 (Homo sapiens) (UniProt Q16828). The description is as above. The note with it: HeLa MKP-3 transfected, phospho-Erk imaging KS statistic; at 10 µM; stronger effect = higher value; cells stimulated with TPA for 15 min.
Experiment [5] has as its target Voltage-gated potassium channel subunit beta-2 (Rattus norvegicus) (UniProt P62483). Kind of experiment: inhibitors of rat Kvbeta2 reductase activity – biochemical, NADPH fluorescence, primary screen (AID 622;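 active = fluorescence slope higher than the sample average by over 3 SD, cut at about -0.22 in these data, passing the limit was not always enough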;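 also: slope of raw intensity against log time taken from 70 to 1610 s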). The note with it: recombinant KvBeta, 4-cyanobenzaldehyde reduction, at 10 µM, stronger effect = higher value.
Experiment [6] has the same target. Kind of experiment: enhancers of rat Kvbeta2 NADPH turnover – biochemical, NADPH fluorescence, primary screen (AID 623;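 active = NADPH fluorescence slope more negative than the mean of all samples by about 3 SD, 99.7% confidence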;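 also: fluorescence intensity change per second fitted from 20 to 320 s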). Particulars: Recombinant KvBeta, NADPH fluorescence decrease slope, 10 min; at 10 µM; stronger effect = lower value.
In experiment [7] the target is Alpha-2C adrenergic receptor (Homo sapiens) (UniProt P18825). Kind of experiment: compounds altering alpha2C-coupled GIRK flux – cell-based, HEK293 alpha2C/GIRK1/2, thallium flux, primary screen (AID 624;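 active = fluorescence slope after compound addition differing from the mean of all screened samples at 99.7% confidence, in either direction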;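 also: slope of fluorescence ratio to pre-addition baseline per second over 15 to 24 s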). The note with it: thallium flux BTC fluorescence, at 10 µM, actives lie on both sides.
The nature of experiment [8]: inhibitors of larval lipid processing in zebrafish, primary screen, whole organism, PED6 fluorescence, gall bladder and intestine (AID 686;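 active = a full or partial loss of lipid-probe fluorescence in the fish gall bladder, intestine or both, judged by eye; inactive = no fluorescence loss, or compound toxic to the fish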;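 also: larvae 5 to 7 days old with five fish per well; signal comes from phospholipase A2 cleavage of quenched PED6 carried via bile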). The note with it: Zebrafish larvae PED6 lipid processing, fluorescence scoring; screened at 20 µM (by protocol). The method, boiled down: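 System: live zebrafish larvae aged 5-7 days, whole organism; measure: graded gall bladder and intestinal fluorescence inhibition per well; incubation: overnight exposure; reagent: ingested quenched lipid PED6 at 100 nM; signal: By-eye fluorescence microscopy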

A short description of experiment [9]: loss of swimming-algae plug formation – whole organism, Chlamydomonas reinhardtii, WT vs cilia-less mutant, absorbance, 96-well, primary screen (AID 463189).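 Also: 0% = wild type cc124 cells in DMSO and 100% = ciliumless bld1 mutant cells.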 Particulars: Chlamydomonas reinhardtii gravitaxis, OD600 absorbance, 2 days; at 10 µM; stronger effect = higher value.
Setting [10] is: measured here: cell density z-score.
Where [11] appears, read: measured here: nuclear c-Myc green intensity z-score.
[12] abbreviates: measured here: nuclear pErk red intensity z-score, stronger effect = higher value.

Molecules are shown by their SMILES. The source made the active and inactive calls.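 The calls were made as follows, unless noted: active = inhibition at or above 50% relative to wild type and mutant plate controls; inactive = inhibition below 50%.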

Sequence of Voltage-gated potassium channel subunit beta-2 (Rattus norvegicus) (P62483 whole entry, looked up): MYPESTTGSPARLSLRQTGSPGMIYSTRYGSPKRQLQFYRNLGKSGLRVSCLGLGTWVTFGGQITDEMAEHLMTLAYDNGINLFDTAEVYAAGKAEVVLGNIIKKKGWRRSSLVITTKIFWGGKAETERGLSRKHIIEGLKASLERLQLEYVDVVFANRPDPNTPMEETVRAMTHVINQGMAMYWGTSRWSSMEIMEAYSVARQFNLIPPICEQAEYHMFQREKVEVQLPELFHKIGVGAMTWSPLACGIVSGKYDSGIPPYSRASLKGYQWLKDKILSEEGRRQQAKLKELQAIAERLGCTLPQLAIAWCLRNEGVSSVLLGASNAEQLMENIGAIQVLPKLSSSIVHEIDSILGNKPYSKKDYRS
Sequence of Dual specificity protein phosphatase 6 (Homo sapiens) (Q16828 whole entry, looked up): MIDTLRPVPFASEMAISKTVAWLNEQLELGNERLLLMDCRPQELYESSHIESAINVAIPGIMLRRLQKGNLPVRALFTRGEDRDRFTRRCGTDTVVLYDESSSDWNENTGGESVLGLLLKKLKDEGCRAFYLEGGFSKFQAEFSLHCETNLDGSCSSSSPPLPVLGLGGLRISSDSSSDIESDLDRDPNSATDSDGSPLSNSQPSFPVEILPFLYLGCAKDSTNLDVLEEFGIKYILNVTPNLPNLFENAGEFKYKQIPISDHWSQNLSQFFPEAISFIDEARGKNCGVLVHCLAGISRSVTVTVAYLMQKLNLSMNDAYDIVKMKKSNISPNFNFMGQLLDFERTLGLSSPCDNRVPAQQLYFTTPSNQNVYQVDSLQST
Sequence of Alpha-2C adrenergic receptor (Homo sapiens) (P18825 whole entry, looked up): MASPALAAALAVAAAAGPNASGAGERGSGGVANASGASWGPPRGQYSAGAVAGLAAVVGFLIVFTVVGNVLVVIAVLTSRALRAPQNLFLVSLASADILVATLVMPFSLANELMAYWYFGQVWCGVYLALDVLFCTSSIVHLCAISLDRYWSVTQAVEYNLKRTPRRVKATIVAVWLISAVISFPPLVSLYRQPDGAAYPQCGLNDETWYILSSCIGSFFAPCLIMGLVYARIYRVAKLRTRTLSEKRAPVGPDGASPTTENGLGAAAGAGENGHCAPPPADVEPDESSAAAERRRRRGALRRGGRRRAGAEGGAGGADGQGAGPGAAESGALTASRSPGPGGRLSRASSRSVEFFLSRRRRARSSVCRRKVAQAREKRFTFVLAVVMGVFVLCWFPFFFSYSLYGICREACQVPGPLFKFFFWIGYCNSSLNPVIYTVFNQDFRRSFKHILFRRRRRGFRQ

With `c1ccc(OCc2nn3c(-c4cccnc4)nnc3s2)cc1`, the cell count in [1] is 598. Moreover, the inhibition in [1] is -6.1% (inactive); in experiment [2], -87.1% (inactive); in [4], -16.8% (inactive); in experiment [9], 22.5% (inactive). The nuclei count in experiment [2] is 146%. The values for the z-score in experiment [3] (setting [10]), in experiment [3] (setting [11]) and in experiment [3] (setting [12]) were 0.586, -1.52 and -0.25, respectively. For the same molecule, the fluorescence slope in experiment [5] is -0.423 (inactive). For the same molecule, the NADPH fluorescence slope in [6] is -5.5e-05 (inactive). The slope in experiment [7] was 0.0063 (inactive). The outcome in [8] was inactive.

As to `Cc1cc(C)nc(N(C#N)CC(=O)N(c2ccccc2)C(C)C)n1`, the cell count in experiment [1] turned out to be 584. For the same molecule, the inhibition is -10.3% (inactive) in [1], 50% (inactive) in [2], -11% (inactive) in experiment [4] and 5.11% (inactive) in experiment [9]. Besides, the nuclei count in experiment [2] turned out to be 140%. Besides, the z-score in [3] (setting [10]) is -1.19; in experiment [3] (setting [11]), -0.154; in [3] (setting [12]) it was 2.33. The fluorescence slope in [5] was -0.345 (inactive). Besides, the NADPH fluorescence slope in experiment [6] was -2.8e-05 (inactive). In addition, the slope in [7] was 0.00548 (inactive). Besides, in experiment [8], the outcome was inactive.

As for `CNC(=O)c1cc2c(ccc3ccccc32)oc1=N`, in experiment [1], the cell count was determined as 498. Moreover, the inhibition in experiment [1] is -4% (inactive); in experiment [2] it was -64.4% (inactive); in experiment [4], -0.159% (inactive); in experiment [9] it was 0.922% (inactive). Moreover, the nuclei count in experiment [2] is 134%. Besides, the z-score is 0.106 in [3] (setting [10]), 1.1 in [3] (setting [11]) and -0.558 in experiment [3] (setting [12]). For the same molecule, the fluorescence slope in experiment [5] is -0.075 (active). Further, the NADPH fluorescence slope in [6] was -2.6e-05 (inactive). In addition, in [7], the slope is 0.00187 (inactive). Moreover, the call in experiment [8] was inactive.

As to `Cn1c(NCc2ccco2)nc2c1c(=O)n(Cc1ccc(Cl)c(Cl)c1)c(=O)n2C`, in [1], the cell count was 615. The inhibition in experiment [1] is -3.6% (inactive); in experiment [2] it was -47.4% (inactive); in experiment [4], -1.12% (inactive); in [9], 48.3% (inactive). This molecule also registered a nuclei count in [2] of 147%. Besides, the z-score in experiment [3] (setting [10]) is -0.044; in [3] (setting [11]) it was 0.293; in experiment [3] (setting [12]), 1.11. For the same molecule, in experiment [5], the fluorescence slope is -0.511 (inactive). Also, the NADPH fluorescence slope in [6] is -6.1e-05 (inactive). Also, the slope in [7] was 0.00544 (inactive). For the same molecule, in experiment [8], the molecule was called inactive.

`COc1ccccc1C(=O)NC(=Nc1nc2ccccc2o1)NC(=O)c1ccccc1OC`: the cell count in [1] was 511. Further, the inhibition was -2.8% (inactive) in experiment [1], 0.2% (inactive) in experiment [2], -2.91% (inactive) in [4] and -7.36% (inactive) in experiment [9]. This molecule gave a nuclei count in [2] of 100%. Also, the z-score in experiment [3] (setting [10]) is -1.24; in [3] (setting [11]), -0.586; in experiment [3] (setting [12]), 0.38. Further, in experiment [5], the fluorescence slope is -0.572 (inactive). Further, in experiment [6], the NADPH fluorescence slope is -9.6e-05 (inactive). The slope in [7] is 0.0126 (inactive). The molecule was called inactive in experiment [8].

Turning to `Cc1ccc(SCc2c(C#N)c3ccccc3n2C)cc1`, in [1], the cell count stood at 288. Moreover, the inhibition in [1] was -2.4% (inactive); in [2], -79.2% (inactive); in experiment [4] it was 12.3% (inactive); in experiment [9], 16.9% (inactive). The nuclei count in [2] is 129%. For the same molecule, the z-score is -1.74 in experiment [3] (setting [10]), 2.02 in experiment [3] (setting [11]) and 0.448 in [3] (setting [12]). Moreover, the fluorescence slope in [5] is -0.445 (inactive). The NADPH fluorescence slope in [6] was -0.000146 (inactive). In addition, in [7], the slope was 0.00992 (active). Further, the call in [8] was inactive.

As to `Cc1ccccc1OCC(O)Cn1c(N2CCN(c3ccccc3)CC2)nc2c1c(=O)[nH]c(=O)n2C` (stereo not drawn), the cell count in [1] came out at 519. Moreover, the inhibition was -0.6% (inactive) in experiment [1], -227% (inactive) in experiment [2], 8.76% (inactive) in experiment [4] and 22.7% (inactive) in [9]. The molecule further yielded a nuclei count in [2] of 134%. The z-score is -0.379 in experiment [3] (setting [10]), -1.18 in [3] (setting [11]) and 0.818 in [3] (setting [12]). Besides, in experiment [5], the fluorescence slope was -0.537 (inactive). In experiment [6], the NADPH fluorescence slope was -3.2e-05 (inactive). Also, the slope in experiment [7] is 0.00634 (inactive). For the same molecule, in [8], the molecule was called inactive.

On to `COc1ccc(C2CC(C(F)(F)F)n3ncc(C(=O)Nc4cccc(O)c4)c3N2)cc1OC` (stereo not drawn), for which the cell count in [1] is 494. For the same molecule, the inhibition in experiment [1] was -6.1% (inactive); in [2] it was -14.4% (inactive); in experiment [4] it was 1.75% (inactive); in experiment [9], -4.48% (inactive). The molecule also yielded a nuclei count in experiment [2] of 119%. Moreover, the z-score was -0.0495 in [3] (setting [10]), 0.084 in [3] (setting [11]) and -0.887 in experiment [3] (setting [12]). Moreover, the fluorescence slope in experiment [5] is -0.483 (inactive). For the same molecule, the NADPH fluorescence slope in experiment [6] was -0.00017 (inactive). Besides, the slope in experiment [7] was 0.0043 (inactive). Further, in experiment [8], the outcome is “active; weak signal in gallbladder and intestine”.

`CN(C)S(=O)(=O)Nc1ccc(NS(=O)(=O)N(C)C)c(S(=O)(=O)c2ccccc2)c1`: in experiment [1], the cell count was 341. For the same molecule, the inhibition was -11.9% (inactive) in experiment [1], -131% (inactive) in experiment [2], 7.73% (inactive) in experiment [4] and -7.02% (inactive) in experiment [9]. The molecule also gave a nuclei count in experiment [2] of 99.4%. Besides, the z-score was -0.765 in [3] (setting [10]), 0.48 in experiment [3] (setting [11]) and -2.08 in experiment [3] (setting [12]). Further, the fluorescence slope in experiment [5] was -0.495 (inactive). The NADPH fluorescence slope in [6] was -0.000114 (inactive). Also, in experiment [7], the slope was 0.00381 (inactive). In experiment [8], the outcome was inactive.

For `CCCOc1ccc(N2C(=O)CC(N(CCC)C(=O)CCC(=O)O)C2=O)cc1` (stereo not drawn), in experiment [1], the cell count turned out to be 468. In addition, the inhibition was -11.6% (inactive) in [1], -161% (inactive) in [2], 7.7% (inactive) in experiment [4] and 11.3% (inactive) in [9]. In addition, in [2], the nuclei count worked out at 204%. Besides, the z-score in experiment [3] (setting [10]) is -1.24; in experiment [3] (setting [11]), -0.331; in experiment [3] (setting [12]) it was -0.093. Moreover, the fluorescence slope in experiment [5] was -0.384 (inactive). Moreover, in experiment [6], the NADPH fluorescence slope is -9.2e-06 (inactive). Also, the slope in experiment [7] is 0.00456 (inactive). The outcome in [8] is “inactive; toxic”.

As to `CC1CN(C2CCN(S(=O)(=O)c3ccccc3)CC2)CC(C)O1` (stereo not drawn), in experiment [1], the cell count is 451. For the same molecule, the inhibition in experiment [1] was -10.8% (inactive); in experiment [2], -248% (inactive); in experiment [4] it was 4.37% (inactive); in experiment [9], 6.96% (inactive). In addition, the nuclei count in experiment [2] amounted to 159%. For the same molecule, the values for the z-score in experiment [3] (setting [10]), in [3] (setting [11]) and in [3] (setting [12]) were 1.27, -1.71 and -0.713, respectively. Also, the fluorescence slope in experiment [5] is -0.322 (inactive). Besides, the NADPH fluorescence slope in experiment [6] was -2.3e-05 (inactive). Also, the slope in experiment [7] was 0.00481 (inactive). Moreover, in experiment [8], the molecule was classed as inactive.

One may read the inhibition as the drop in the measured response relative to a control, in per cent.
